Experimental data reported in ChEMBL document CHEMBL1125678, “Quinazolineacetic acids and related analogues as aldose reductase inhibitors” (J Med Chem, 1991).
One block for each compound: values may come before it.

What was measured:
Rattus norvegicus [1] = assay: In vivo inhibition of galactitol accumulation in the diaphragm of rats fed 20% galactose for 4 day at 91 mg/kg/day dose; NS = No Significant inhibition of polyol accumulation; assay type: functional, organism-based
Summary of the method: (§1)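 Male Sprague-Dawley rats (50–70 g) in groups of six were fed chow with 20% (w/w) galactose. Controls received 20% glucose instead. Test compound was mixed into the diet, and dose was calculated from actual food intake. Rats were killed by decapitation after 4 days. Result is % lowering of tissue galactitol versus galactose-fed controls, as the mean of six animals, compared by Dunnett's multiple comparison.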

[2] = target: Aldo-keto reductase family 1 member B1 (Bos taurus) (UniProt P16116); assay: In vitro inhibition of aldose reductase in partially purified bovine lens preparation at a concentration of 10e-6 M.
Summary of the method: (§2)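 Enzyme from bovine lens, partially purified by the cited method with the final chromatographic step omitted. DL-Glyceraldehyde was the substrate. Test compounds were run in duplicate at 1×10⁻⁵, 1×10⁻⁶, 1×10⁻⁷ or 4×10⁻⁸ M. Values are % inhibition of enzymatic activity.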

[3] = target: Aldo-keto reductase family 1 member B1 (Bos taurus) (UniProt P16116); assay: In vitro inhibition of aldose reductase in partially purified bovine lens preparation at a concentration of 10e -7M.; summary of the method: as §2
Rattus norvegicus [4] = assay: In vivo inhibition of galactitol accumulation in the sciatic nerve of rats fed 20% galactose for 4 day at 91 mg/kg/day dose; NS = No Significant inhibition of polyol accumulation; assay type: functional, organism-based; summary of the method: as §1
Rattus norvegicus [5] = assay: (§3) In vivo inhibition of galactitol accumulation in the sciatic nerve of rats fed 20% galactose for 4 day at 95 mg/kg/day dose; NS= No Significant inhibition of polyol accumulation; assay type: functional, organism-based
[6] = target: Aldo-keto reductase family 1 member B1 (Bos taurus) (UniProt P16116); assay: In vitro inhibition of aldose reductase in partially purified bovine lens preparation at a concentration of 4*10e -8M.; summary of the method: as §2
Rattus norvegicus [7] = assay: as §3; assay type: functional, organism-based; remark: listed apart in the source
Rattus norvegicus [8] = assay: In vivo inhibition of galactitol accumulation in the diaphragm of rats fed 20% galactose for 4 day at 102 mg/kg/day dose; assay type: functional; summary of the method: as §1
[9] = target: Aldo-keto reductase family 1 member B1 (Bos taurus) (UniProt P16116); assay: In vitro inhibition of Aldose reductase in partially purified bovine lens preparation at a concentration of 10e -7M.; summary of the method: as §2
Rattus norvegicus [10] = assay: In vivo inhibition of galactitol accumulation in the diaphragm of rats fed 20% galactose for 4 day at 96 mg/kg/day dose; assay type: functional; summary of the method: as §1
[11] = target: Aldo-keto reductase family 1 member B1 (Bos taurus) (UniProt P16116); assay: In vitro inhibition of Aldose reductase in partially purified bovine lens preparation at a concentration of 4*10e -8M.; summary of the method: as §2
Rattus norvegicus [12] = assay: In vivo inhibition of galactitol accumulation in the sciatic nerve of rats fed 20% galactose for 4 day at 96 mg/kg/day dose; assay type: functional
[13] = target: Aldo-keto reductase family 1 member B1 (Bos taurus) (UniProt P16116); assay: in vitro inhibition of aldose reductase in partially purified bovine lens preparation at a concentration of 10e -6M.
[14] = target: Aldo-keto reductase family 1 member B1 (Bos taurus) (UniProt P16116); assay: In vitro inhibition of aldose reductase in partially purified bovine lens preparation at a concentration of 10e -5M.; conditions: in the assay text read “10e -6M” for “10e -5M”; summary of the method: as §2
Rattus norvegicus [15] = assay: In vivo inhibition of galactitol accumulation in the diaphragm of rats fed 20% galactose for 4 day at 70 mg/kg/day dose; assay type: functional; summary of the method: as §1
Rattus norvegicus [16] = assay: In vivo inhibition of galactitol accumulation in the sciatic nerve of rats fed 20% galactose for 4 day at 70 mg/kg/day dose; assay type: functional; summary of the method: as §1
Rattus norvegicus [17] = assay: In vivo inhibition of galactitol accumulation in the sciatic nerve of rats fed 20% galactose for 4 day at 101 mg/kg/day dose; NS = No Significant inhibition of polyol accumulation; assay type: functional, organism-based; summary of the method: as §1
Rattus norvegicus [18] = assay: In vivo inhibition of galactitol accumulation in the diaphragm of rats fed 20% galactose for 4 day at 101 mg/kg/day dose; NS = No Significant inhibition of polyol accumulation; assay type: functional, organism-based; summary of the method: as §1
Rattus norvegicus [19] = assay: In vivo inhibition of galactitol accumulation in the sciatic nerve of rats fed 20% galactose for 4 day at 99 mg/kg/day dose; NS = No Significant inhibition of polyol accumulation; assay type: functional, organism-based
Rattus norvegicus [20] = assay: In vivo inhibition of galactitol accumulation in the diaphragm of rats fed 20% galactose for 4 day at 99 mg/kg/day dose; NS = No Significant inhibition of polyol accumulation; assay type: functional, organism-based; summary of the method: as §1
Rattus norvegicus [21] = assay: In vivo inhibition of galactitol accumulation in the sciatic nerve of rats fed 20% galactose for 4 day at 100 mg/kg/day dose; assay type: functional; summary of the method: as §1
Rattus norvegicus [22] = assay: In vivo inhibition of galactitol accumulation in the diaphragm of rats fed 20% galactose for 4 day at 100 mg/kg/day dose; assay type: functional; summary of the method: as §1
Rattus norvegicus [23] = assay: In vivo inhibition of galactitol accumulation in the sciatic nerve of rats fed 20% galactose for 4 day at 95 mg/kg/day dose; assay type: functional
Rattus norvegicus [24] = assay: In vivo inhibition of galactitol accumulation in the diaphragm of rats fed 20% galactose for 4 day at 95 mg/kg/day dose; assay type: functional; summary of the method: as §1
Rattus norvegicus [25] = assay: In vivo inhibition of galactitol accumulation in the sciatic nerve of rats fed 20% galactose for 4 day at 98 mg/kg/day dose; NS = No Significant inhibition of polyol accumulation; assay type: functional, organism-based
Rattus norvegicus [26] = assay: In vivo inhibition of galactitol accumulation in the diaphragm of rats fed 20% galactose for 4 day at 98 mg/Kg/day; NS = No Significant inhibition of polyol accumulation; assay type: functional, organism-based; summary of the method: as §1
Rattus norvegicus [27] = assay: In vivo inhibition of galactitol accumulation in the sciatic nerve of rats fed 20% galactose for 4 day at 82 mg/kg/day dose; NS = No Significant inhibition of polyol accumulation; assay type: functional, organism-based; summary of the method: as §1
Rattus norvegicus [28] = assay: In vivo inhibition of galactitol accumulation in the diaphragm of rats fed 20% galactose for 4 day at 82 mg/kg/day dose; NS = No Significant inhibition of polyol accumulation; assay type: functional, organism-based; summary of the method: as §1
Rattus norvegicus [29] = assay: In vivo inhibition of galactitol accumulation in the diaphragm of rats fed 20% galactose for 4 day at 94 mg/kg/day dose; NS = No Significant inhibition of polyol accumulation; assay type: functional, organism-based; summary of the method: as §1
Rattus norvegicus [30] = assay: In vivo inhibition of galactitol accumulation in the sciatic nerve of rats fed 20% galactose for 4 day at 94 mg/kg/day dose; NS = No Significant inhibition of polyol accumulation; assay type: functional, organism-based
[31] = target: Aldo-keto reductase family 1 member B1 (Bos taurus) (UniProt P16116); assay: In vitro inhibition of aldose reductase in partially purified bovine lens preparation at a concentration of 10e -6M.; summary of the method: as §2

SMILES: O=C(O)Cn1c(=O)c2cc([N+](=O)[O-])ccc2n(Cc2ccc(Br)cc2F)c1=O
Lowering (Rattus norvegicus [5]): Not significant
inhibition [6]: 38%
inhibition [3]: 71%
Lowering (Rattus norvegicus [7]): Not significant

SMILES: O=C(O)Cn1c2ccccc2c(=O)n1Cc1ccc(Br)cc1F
inhibition [9]: 42%
Lowering (Rattus norvegicus [10]): 51%
inhibition [11]: 28%
Lowering (Rattus norvegicus [12]): 25%

SMILES: O=C(O)Cn1c(=O)c2cc(Br)ccc2n(Cc2ccc(C(F)(F)F)cc2)c1=O
inhibition [13]: 54%
Lowering (Rattus norvegicus [5]): Not significant
Lowering (Rattus norvegicus [7]): Not significant

SMILES: O=C(O)Cn1c(=O)n(Cc2ccc(Cl)c(Cl)c2)c(=S)c2cc(Cl)ccc21
Lowering (Rattus norvegicus [15]): 50%
Lowering (Rattus norvegicus [16]): 28%
inhibition [6]: 54%
inhibition [3]: 89%

SMILES: Cc1c(C)n(Cc2ccc(Cl)c(Cl)c2)c(=O)n(CC(=O)O)c1=O
inhibition [13]: 83%
inhibition [6]: 28%
inhibition [3]: 39%
Lowering (Rattus norvegicus [19]): Not significant
Lowering (Rattus norvegicus [20]): Not significant

SMILES: COc1ccc2c(c1)c(=O)n(CC(=O)O)c(=O)n2Cc1ccc(Cl)c(Cl)c1
inhibition [6]: 49%
Lowering (Rattus norvegicus [21]): 63%
inhibition [3]: 85%
Lowering (Rattus norvegicus [22]): 70%

SMILES: O=C(O)Cn1c(=O)c2cccc(F)c2n(Cc2ccc(Br)cc2F)c1=O
Lowering (Rattus norvegicus [23]): 49%
inhibition [6]: 53%
inhibition [3]: 77%
Lowering (Rattus norvegicus [24]): 70%

SMILES: O=C(O)Cn1c2ccc([N+](=O)[O-])cc2c(=O)n1Cc1ccc(Cl)c(Cl)c1
inhibition [9]: 41%
inhibition [11]: 27%
Lowering (Rattus norvegicus [25]): Not significant
Lowering (Rattus norvegicus [26]): Not significant

SMILES: Cc1nc2ccc(Br)cc2c(=O)n1CC(=O)O
inhibition [2]: 63%
Lowering (Rattus norvegicus [27]): Not significant
inhibition [3]: 20%
Lowering (Rattus norvegicus [28]): Not significant

SMILES: O=C(O)Cn1c(=O)c2cc(Cl)ccc2n(Cc2ccc(Cl)c(Cl)c2)c1=O
Lowering (Rattus norvegicus [23]): 72%
inhibition [6]: 29%
inhibition [3]: 71%
Lowering (Rattus norvegicus [24]): 83%

SMILES: O=C(O)Cn1c(=O)c2cc(Cl)ccc2n(Cc2ccc(Br)cc2F)c1=S
Lowering (Rattus norvegicus [15]): 60%
Lowering (Rattus norvegicus [16]): 39%
inhibition [6]: 24%
inhibition [3]: 70%

SMILES: Cc1nc2ccc(Br)cc2c(=S)n1CC(=O)O
inhibition [2]: 88%
Lowering (Rattus norvegicus [29]): Not significant
inhibition [3]: 54%
Lowering (Rattus norvegicus [30]): Not significant

Continued, in another order:

inhibition [2]: 45%
inhibition [3]: 23%
SMILES: O=C(O)Cn1c(C(F)(F)F)nc2ccc(Br)cc2c1=O
Lowering (Rattus norvegicus [1]): Not significant
Lowering (Rattus norvegicus [4]): Not significant

inhibition [6]: 32%
SMILES: COc1ccc(Cn2c(=O)n(CC(=O)O)c(=O)c3cc(Br)ccc32)cc1Br
Lowering (Rattus norvegicus [7]): Not significant
Lowering (Rattus norvegicus [8]): 24%

inhibition [14]: 34%
SMILES: O=C(O)Cn1c(=O)c2cc(Br)ccc2n(CCc2ccccc2)c1=O
Lowering (Rattus norvegicus [5]): Not significant
Lowering (Rattus norvegicus [7]): Not significant

inhibition [6]: 34%
inhibition [3]: 63%
SMILES: O=C(O)Cn1c2ccc(Cl)cc2c(=O)n1Cc1ccc(Cl)c(Cl)c1
Lowering (Rattus norvegicus [17]): Not significant
Lowering (Rattus norvegicus [18]): Not significant

inhibition [6]: 20%
inhibition [3]: 30%
SMILES: O=C(O)Cn1c(=O)c2cc(Br)ccc2n(Cc2ccc(F)c(F)c2)c1=O
Lowering (Rattus norvegicus [7]): Not significant
Lowering (Rattus norvegicus [8]): 40%

inhibition [31]: 34%
SMILES: CC(c1ccccc1)n1c(=O)n(CC(=O)O)c(=O)c2cc(Br)ccc21 (stereo not drawn)
Lowering (Rattus norvegicus [7]): Not significant
